≈ marks a conversion by molar mass, not a printed value. Calls of active or inactive are those of the source. The calls are words filed in the database; no cut-off is given here.
Assays:
Candida albicans [1] = assay: Inhibition of biofilm formation in Candida albicans 0304103 at 64 ug/ml incubated for 24 hrs in presence of fluconazole by XTT reduction assay; format: functional, organism-based; settings: dose 64.0 µg/ml
Outline: (§1)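 C. albicans 0304103 at 1.0 × 10⁶ CFU/mL in RPMI 1640 allowed to adhere 90 min at 37 °C, washed with PBS, then fresh medium with fluconazole 2–32 μg/mL and/or compound 0.12–64 μg/mL added; 24 h at 37 °C. Biofilm metabolic activity by XTT reduction, OD490. Three independent experiments.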

Candida albicans [2] = assay: Antifungal activity against Candida albicans 0304103 infected in ICR mouse model of candidiasis assessed as reduction in fungal invasion by measuring clusters of fungal infiltration in renal pelvis at 10 mg/kg, ip dosed 24 hrs post infection and measured after 5 days by H and E staining based microscopical analysis; format: functional, organism-based; settings: time 5.0 day
Outline: (§2)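 Two ICR mice per group, infected and treated as in the kidney burden model (IV 5 × 10⁵ C. albicans 0304103; IP compound 10 mg/kg, fluconazole 1 mg/kg, or combination, 5 days). Kidneys fixed in 4% paraformaldehyde, paraffin-embedded, 4 μm sections, H&E stained, examined at 40× and 200×.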

Nakaseomyces glabratus [3] = assay: Synergistic antifungal activity against Candida glabrata assessed as potentiation of ITC antifungal activity by measuring ITC incubated for 48 hrs in presence of fluconazole by checkerboard microdilution assay; format: functional, organism-based
Candida albicans [4] = assay: Inhibition of biofilm formation in Candida albicans 0304103 at 0.12 to 64 ug/ml incubated for 24 hrs by XTT reduction assay; format: functional, organism-based; settings: dose 0.12-64 µg/ml; outline: as §1
Nakaseomyces glabratus [5] = assay: Synergistic antifungal activity against Candida glabrata assessed as potentiation of VRC antifungal activity by measuring VRC incubated for 48 hrs in presence of fluconazole by checkerboard microdilution assay; format: functional, organism-based
Candida albicans [6] = assay: Up-regulation of MDR1 mRNA expression in Candida albicans 0304103 at 32 ug/ml incubated for 24 hrs in presence of 32 ug/ml fluconazole by RT-PCR analysis; format: functional; settings: dose 32.0 µg/ml
Outline: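 Cells from a 1 × 10⁶ cells/mL starting suspension were split into DMSO control, FLC 32 μg/mL, test compound 32 μg/mL and combination (32 + 32 μg/mL) groups, then incubated 24 h at 35 °C in YEPD. Total RNA was extracted and reverse-transcribed. Real-time PCR ran 40 cycles (95 °C 5 s, 60 °C 34 s). Fold change was calculated by 2^−ΔΔCt against ACT1.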

[7] = Toxicity in HUVEC in presence of fluconazole; format: cell-based; settings: human, HUVEC cells
Candida albicans [8] = assay: Inhibition of HDAC in Candida albicans supernatants using Boc-Lys(Ac)-AMC substrate incubated for 18 hrs by fluorescence based assay
Outline: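 Fungal whole-cell HDAC assay: C. albicans converted to protoplasts by snailase/mercaptoethanol (37 °C, 3 h), resuspended in PBS; compound 1–100 μM final, 35 °C 12 h, then Boc-Lys(Ac)-AMC 33 μM, 37 °C 6 h. Stopped with trypsin/Nonidet P-40 buffer, 37 °C 2 h; fluorescence Ex 360/Em 460 nm. Inhibition vs control after blank subtraction; three independent experiments.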

Candida albicans [9] = assay: microbe, parasite or virus in culture; format: functional, 0304103; settings: Candida albicans, 0304103; time 48 hrs; read-out: MIC80
[10] = Toxicity in human L02 cells; format: cell-based
Histone deacetylase 1 = Histone deacetylase 1 (Homo sapiens, UniProt Q13547); assay: Inhibition of human HDAC1 pre-incubated for 5 mins before substrate addition and measured after 30 mins by fluorescence based assay
Pichia kudriavzevii = assay: Antifungal activity against Candida krusei 10153 incubated for 48 hrs by microdilution assay; format: functional
Outline: (§3)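 Checkerboard broth microdilution per CLSI M27-A3 (modified), clinical Candida isolates. Exponential cells in RPMI 1640 (MOPS-buffered) at 10³ cells/mL; fluconazole 0.25–64 μg/mL crossed with test compound 2–64 μg/mL (final). 48 h at 35 °C; OD630 read with background subtracted. MIC80 = 80% growth inhibition; FICI ≤0.5 synergy, >4 antagonism.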

Candida tropicalis = assay: Synergistic antifungal activity against Candida tropicalis assessed as potentiation of ITC antifungal activity by measuring ITC incubated for 48 hrs in presence of fluconazole by checkerboard microdilution assay; format: functional, organism-based
Candida albicans [11] = assay: Synergistic antifungal activity against Candida albicans 10061 incubated for 48 hrs in presence of fluconazole by microdilution assay; format: functional; outline: as §3
Candida albicans [12] = assay: Up-regulation of CDR2 mRNA expression in Candida albicans 0304103 at 32 ug/ml incubated for 24 hrs by RT-PCR analysis; format: functional; settings: dose 32.0 µg/ml
Outline: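 C. albicans 0304103 (initial 1 × 10⁶ cells/mL) treated with DMSO, fluconazole 32 μg/mL, compound 32 μg/mL, or both in YEPD medium, 35 °C for 24 h. Total RNA extracted, reverse transcribed, real-time PCR for 40 cycles; fold change by 2^−ΔΔCt with ACT1 as internal control.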

[Candida] auris [13] = Synergistic antifungal activity against Candida auris assessed as potentiation of VRC antifungal activity by measuring VRC incubated for 48 hrs in presence of fluconazole by checkerboard microdilution assay; format: functional, organism-based; settings: Candidozyma auris
[Candida] auris [14] = Synergistic antifungal activity against Candida auris assessed as potentiation of ITC antifungal activity by measuring ITC incubated for 48 hrs in presence of fluconazole by checkerboard microdilution assay; format: functional, organism-based; settings: Candidozyma auris
Candida albicans [15] = assay: Synergistic antifungal activity against Candida albicans 10061 assessed as fluconazole MIC incubated for 48 hrs in presence of fluconazole by microdilution assay (reference value: fluconazole alone MIC = >[…] ug/ml); format: functional
Candida albicans [16] = assay: Synergistic antifungal activity against azole-resistant Candida albicans assessed as potentiation of ITC antifungal activity by measuring ITC incubated for 48 hrs in presence of fluconazole by checkerboard microdilution assay; format: functional
Candida albicans [17] = assay: Antifungal activity against Candida albicans 0304103 infected in ICR mouse model of candidiasis assessed as reduction in morphological changes of budded-to-hyphal transition at 10 mg/kg, ip dosed 24 hrs post infection and co-treated with 1 mg/kg, ip fluconazole and measured after 5 days by H and E staining based microscopical analysis; format: functional, organism-based; settings: time 5.0 day; outline: as §2

Histone deacetylase 1, sequence (Q13547 whole entry): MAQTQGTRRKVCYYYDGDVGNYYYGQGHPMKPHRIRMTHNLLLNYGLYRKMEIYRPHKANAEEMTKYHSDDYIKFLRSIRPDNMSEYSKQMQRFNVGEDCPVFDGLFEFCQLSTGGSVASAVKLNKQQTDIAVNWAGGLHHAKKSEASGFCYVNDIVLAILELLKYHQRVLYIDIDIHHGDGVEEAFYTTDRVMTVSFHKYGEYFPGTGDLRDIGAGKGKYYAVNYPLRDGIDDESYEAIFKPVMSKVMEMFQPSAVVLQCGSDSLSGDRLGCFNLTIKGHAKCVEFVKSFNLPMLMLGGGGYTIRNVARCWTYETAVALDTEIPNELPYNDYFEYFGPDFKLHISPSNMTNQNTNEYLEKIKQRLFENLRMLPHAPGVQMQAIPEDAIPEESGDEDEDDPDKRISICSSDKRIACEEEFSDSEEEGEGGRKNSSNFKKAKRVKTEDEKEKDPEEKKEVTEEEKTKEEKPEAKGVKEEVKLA

O=C(Cc1ccc(OCCCn2c3c(c4cccc(Cl)c42)CCNC3)cc1)NO
inhibition (Candida albicans [1]): Active
Activity (Candida albicans [2]): inactive
Activity (Nakaseomyces glabratus [3]): Active
inhibition (Candida albicans [4]): inactive
Activity (Nakaseomyces glabratus [5]): Active
fold change (FC) (Candida albicans [6]): 8
IC50 [7]: 12.2 µM
inhibition (Candida albicans [8]): Active
MIC80 (Candida albicans [9]): 0.25 µg/mL (≈ 0.604 µM)
IC50 [10]: 11.5 µM
IC50 (Histone deacetylase 1): 2.23 µM
MIC80 (Pichia kudriavzevii): 64 µg/mL (≈ 155 µM)
Activity (Candida tropicalis): Active
MIC80 (Candida albicans [11]): 2 µg/mL
Activity (Candida albicans [12]): Active
Activity ([Candida] auris [13]): Active
Activity ([Candida] auris [14]): Active
MIC80 (Candida albicans [15]): 2 µg/mL
fractional inhibitory concentration index (FICI) (Candida albicans [16]): 0.035
Activity (Candida albicans [17]): Active
